# Screening data as filed in PubChem BioAssay.
# Compounds with a hit are over-represented: about 2.6% of the library has one in this group of screens.
# NadD block: inhibitors of Staphylococcus aureus NadD. inhibition, % at 20 µM. purified NadD enzyme, colorimetric absorbance read-out. actives 0.78% (n = 360,000); in the data active = inhibition above about 26%
# STEP inh: blocks human striatal-enriched tyrosine phosphatase; AID 588621; actives 0.25% (n = 360,000); inhibition, % at 20 µM; P54829; recombinant STEP, OMFP fluorogenic substrate, fluorescence;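 active = inhibition at 20 µM, scaled per plate between control wells, above about 37%, limit read from the data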;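 also: 0% = DMSO with enzyme and substrate and 100% = substrate only without enzyme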
# Target sequence (P54829 whole entry, looked up): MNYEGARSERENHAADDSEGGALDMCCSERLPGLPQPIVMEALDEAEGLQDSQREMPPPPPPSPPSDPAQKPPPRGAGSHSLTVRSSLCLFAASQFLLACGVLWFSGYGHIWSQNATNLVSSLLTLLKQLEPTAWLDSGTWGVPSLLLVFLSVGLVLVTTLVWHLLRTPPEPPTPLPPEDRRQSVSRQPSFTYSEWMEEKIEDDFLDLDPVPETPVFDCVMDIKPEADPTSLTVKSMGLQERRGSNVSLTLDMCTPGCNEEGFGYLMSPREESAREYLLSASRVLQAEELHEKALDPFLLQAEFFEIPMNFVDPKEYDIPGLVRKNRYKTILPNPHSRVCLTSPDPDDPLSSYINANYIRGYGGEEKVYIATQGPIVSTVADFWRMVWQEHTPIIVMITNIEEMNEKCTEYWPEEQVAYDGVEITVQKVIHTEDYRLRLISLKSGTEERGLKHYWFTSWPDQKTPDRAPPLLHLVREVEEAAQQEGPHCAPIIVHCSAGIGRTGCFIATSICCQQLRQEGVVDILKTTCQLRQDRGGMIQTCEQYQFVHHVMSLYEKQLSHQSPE
#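 Material: STEP (striatal-enriched tyrosine phosphatase) enzyme, cell-free; Compound dosing: 20 µM single dose in 1% DMSO; Technique: fluorescence read at 480 nm ex / 540 nm em; Times: reaction 20 min, ambient temperature; Medium: 50 mM Bis-Tris pH 6.0 with 2.5 mM DTT and 0.005% Tween 20; Also added: OMFP at 25 µM.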
# Scp-1 inhibitor: blocks human Scp-1 phosphatase activity; Recombinant Scp1, phosphopeptide, malachite green phosphate absorbance; inhibition, % at 20 µM; Q9GZU7; actives 0.88% (n = 340,000);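 active = inhibition above about 50% at 20 µM, limit read from the data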;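 also: plate controls were DMSO wells with enzyme for no effect and wells lacking enzyme for full effect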
#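 Assay system: SCP-1 catalytic fragment, aa 76-261 | Buffer or medium: Tris acetate buffer pH 5.5 with MgCl2 and Tween-20 | Compound: One concentration, 20 µM, with 1.0% DMSO | Also added: Phospho 17-mer peptide substrate | Signal: Absorbance at 630 nm | Incubation: 45 min enzyme reaction at room temperature | Measure: % inhibition of SCP-1 phosphate liberation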
# rCAG binder: molecules binding r(CAG) RNA repeats; r(CAG) RNA repeat, TO-PRO-1 dye displacement fluorescence; actives 1.3% (n = 370,000); inhibition, % at 3 µM;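 active = inhibition above the plate cutoff, the mean of all test compounds on that plate plus 3 SD, cut at about 35% in these data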;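 also: 0% = DMSO alone and 100% = 100 µM mitoxantrone as full dye displacement; higher means more dye released from RNA so lower well fluorescence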
# LMPTP block: LMPTP (human) inhibition; inhibition, % at 20 µM; P24666; AID 651560; actives 0.22% (n = 360,000); recombinant LMPTP-A, OMFP fluorogenic substrate, fluorescence intensity;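 active = compounds that cut the enzyme signal by at least half of the control window in the single-dose screen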;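 also: plate controls were DMSO wells with enzyme plus substrate for no effect and substrate without enzyme for full effect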
# Target sequence (P24666 whole entry, looked up): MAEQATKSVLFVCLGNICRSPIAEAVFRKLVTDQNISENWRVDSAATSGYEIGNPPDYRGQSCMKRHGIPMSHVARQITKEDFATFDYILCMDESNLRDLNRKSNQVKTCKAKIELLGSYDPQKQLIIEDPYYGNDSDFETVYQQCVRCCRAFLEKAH
#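 Test system – LMPTP-A phosphatase enzyme · Quantity – 0.625 nM LMPTP-A final · Reagent – OMFP substrate, 400 µM final · Dosing – one test concentration per compound, 20 µM, with 3% DMSO overall · Timing – 50 min enzyme reaction at room temperature, protected from light · Detection – fluorescence intensity · Controls – substrate-only low control, DMSO enzyme-plus-substrate high control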
# Scp1 confirm: confirmation of human Scp-1 phosphatase inhibitors; shares compounds with Scp-1 inhibitor; inhibition, % at 20 µM; recombinant SCP-1 catalytic domain, phosphate release, malachite green absorbance; AID 540281; actives 61% (n = 2,500);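 also: plate controls were DMSO with enzyme for no effect and buffer wells lacking enzyme for full effect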
# Scp-1 MG ctr: colorimetric interference in Scp-1 counter-screen. shares compounds with Scp-1 inhibitor. Colorimetric interference counterscreen, malachite green absorbance 630 nm. apparent inhibition (interference), % at 20 µM. 2,500 tested, under 10 active. AID 540313;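 also: compounds added after enzyme reaction finished so only phosphate colour detection is probed; plate controls were DMSO wells with completed Scp-1 reaction for no effect and substrate wells lacking enzyme for full effect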
# Scp1 DSF: binds human Scp-1, shifting its melting temperature | shares compounds with Scp-1 inhibitor | Recombinant SCP1, Sypro Orange thermal shift Tm | thermal shift relative to vanadate control, % at 40 µM | actives 25% (n = 1,500) | AID 540329;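 active = substances whose mean melting-temperature shift, as a percentage of the reference inhibitor's shift, reaches about 5.3%, limit read from the data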;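 also: 0% = Tm of DMSO wells and 100% = Tm with sodium orthovanadate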
# Starred values were filed as active, the others as inactive; · = no result given; ! = a repeat was not active.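 The calls were made as follows, unless noted: active = inhibition of at least 30% at 20 µM; inactive = the rest.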
SMILES,NadD block,STEP inh,Scp-1 inhibitor,rCAG binder,LMPTP block,Scp1 confirm,Scp-1 MG ctr,Scp1 DSF
CNC(=O)C(=O)Nc1ccc2c(c1)N(S(=O)(=O)c1cccs1)CCC2,-6,-2,54*,1,0,-22,-18,·
O=C(O)C1CC(c2ccc(F)cc2)=NO1 (stereo not drawn),-14,0,52*,-1,-2,34*,-17,-5
Cc1ccc(P(=O)(c2ccc(C)cc2)[C@@H](NC(c2ccccc2)c2ccccc2)c2ccccc2)cc1,24,·,·,8,20,·,·,·
Cc1cccc(-c2cccc3c4c([nH]c23)[C@@H]2C[C@H]3[C@@H](C(=O)N2CC4)[C@H](C)ON3C)c1,·,·,·,7,·,·,·,·
CCN(CC)C(=O)CC[C@H]1CC[C@]2(CCCN(C(=O)C3CCCC3)C2)O1,·,·,·,0,·,·,·,·
Cn1c(NC(=O)Cc2cccc3ccccc23)cc(=O)n(C)c1=O,-3,1,-12,11,-1,-20,-26,·
CC1(C)C(=O)Nc2ccccc2N1C(=O)COc1ccccc1C#N,4,3,50*,13,5,59*,-12,3
Cc1ccc(Cl)cc1N1CCN(c2cccc[n+]2C)CC1,14,-2,99*,-4,0,-4,-8,·
COC(=O)[C@@]12CCCCC3=C1N(CCC3)C(=O)[C@H]2CC(=O)N1CCCC1,·,·,·,2,·,·,·,·
COC(=O)c1ccc(NC(=S)N2CCC(C(N)=O)CC2)cc1,-1,10,68*,5,1,-6,-7,·
CC1CCN(C(=O)c2cc(-c3ccccc3O)on2)CC1,-9,-3,53*,3,0,-17,-13,·
CCN1C(=O)/C(=C2\SC(=S)N(CCCOC)C2=O)c2ccccc21,4,1,-6,-1,2,·,·,·
CCn1cc(C(=O)NCc2ccco2)c(=O)c2cc(F)c(N3CCN(C(=O)c4ccco4)CC3)cc21,6,3,58*,-1,6,37*,-11,-10
O=C(NCCc1ccccc1)OCc1cn(Cc2ccc(C(F)(F)F)cc2)nn1,·,·,·,-2,·,·,·,·
Cc1cc(/C=C\c2nc(O)c([N+](=O)[O-])c(=O)[nH]2)c(C)n1-c1ccccc1,10,9,68*,28,14,71*,-7,4
O=C(COC(=O)c1ccc(S(=O)(=O)NCc2ccco2)cc1)Nc1ccccc1,1,0,-1,5,1,·,·,·
Cc1cccc(C)c1NC(=O)Cn1nnc(-c2ccncc2)n1,·,·,·,1,·,·,·,·
COCC(=O)N(C[C@H]1[C@H](c2ccccc2)[C@@H](CO)N1C(=O)NC(C)C)C(C)C,·,·,·,-1,·,·,·,·
CCN(CC)c1ccc(NC(=O)CSc2nc3ccccc3c(=O)n2-c2ccc(C)cc2)cc1,·,·,·,13,·,·,·,·
COc1ccc(CC(=O)NNC(=O)COc2ccc3ccccc3c2)cc1,-3,2,57*,11,16,52*,-14,-17
CN(C)Cc1csc(NC(=O)Nc2cccc(Cl)c2)n1,-1,1,·,22,-1,·,·,·
CCOC(=O)CN1C(=O)S/C(=C\c2ccc(-c3ccc(C(=O)O)c(Cl)c3)o2)C1=O,-4,90*,90*,14,12,59*,-15,12*
CC1CC(CC(=O)Nc2nc(-c3ccccc3)cs2)C(=O)O1 (stereo not drawn),-5,3,-4,-3,-2,-10,-5,·
COc1cccc(-c2cc(CNC(=O)[C@H]3O[C@@H](n4cnc(C(N)=O)n4)[C@H](O)[C@@H]3O)no2)c1,·,·,·,3,·,·,·,·
O=C(NNC(=O)c1ccccc1F)c1ccc(Cl)c(S(=O)(=O)N2CCOCC2)c1,-3,-2,57*,4,0,-12,-13,·
SMILES,NadD block,STEP inh,Scp-1 inhibitor,rCAG binder,LMPTP block,Scp1 confirm,Scp-1 MG ctr,Scp1 DSF
CC1CCCN(CCCNS(=O)(=O)c2cc3c(cc2Br)CCN3C(=O)C2CC2)C1 (stereo not drawn),·,·,·,6,·,·,·,·
O=C(NCc1ccc(F)cc1)C1CC(=O)N(CCc2ccccc2)C1 (stereo not drawn),3,4,-10,-2,0,-7,-11,·
CN(CC(=O)Nc1c(Cl)cccc1Cl)C(=O)c1cccc(-n2cccc2)c1,1,1,84*,9,10,48*,-27,1
CSc1ccccc1NC(=O)c1cc2ncc(Br)cn2n1,-1,3,60*,1,2,50*,-13,-3
CCOC(=O)Cc1nc(N2CCN(CCO)CC2)c2c(C)c(C(=O)OCC)sc2n1,·,·,·,3,·,·,·,·
CN(CC(=O)Nc1cccc(F)c1)C(=O)c1cccc(-n2cccc2)c1,4,0,77*,19,8,61*,-13,6.7*
COC(=O)[C@]12C[C@H](CC(=O)NCc3ccccc3)C(=O)N(CCc3ccc(OC)c(OC)c3)C1=C[C@H](C(C)C)O[C@@H]2C1CC1,·,·,·,3,·,·,·,·
C[N+]1(C2CCC3CCCC2C3O)CCCC1 (stereo not drawn),13,-3,93*,-1,-1,76*,-16,-24
COC(=O)[C@]12C[C@H](CC(=O)NCCCN3CCCC3=O)C(=O)N(CCc3ccc(OC)c(OC)c3)C1=C[C@H](C(C)C)O[C@@H]2C1CC1,·,·,·,1,·,·,·,·
Cc1cc(C(=O)N/N=C/c2cc(Br)ccc2OC(=O)c2ccccc2)n[nH]1,9,5,94*,12,33,64*,-5,-3
Cn1c(=O)c2nc3ccccc3nc2n(C)c1=O,-7,-2,-5,2,0,·,·,·
COc1ccc(CNC(=O)C(OC(=O)c2ccco2)c2ccccc2F)cc1 (stereo not drawn),0,0,57*,1,-1,-17,-13,·
O=C(NC12CC3CC(CC(C3)C1)C2)c1cnccn1,-1,3,51*,-5,0,27,-11,·
NNC(=O)Cn1c(-c2ccccc2)cc(=O)n2ncnc12,4,-1,69*,3,-2,-6,-5,·
CCCN(CC1CC1)C(=O)c1ccc(CNC(=O)c2cccc(Br)c2)cc1,·,·,·,0,·,·,·,·
O=C(NNC(=O)c1ccc(-c2ccccc2)cc1)c1ccccc1,-2,24,74*,7,31,54*,-19,5.7*
O=C(O)CSc1nc(-c2ccccc2)nc2c1CCCC2,-1,-1,-7,-1,1,·,·,·
Cc1nc(SCC(=O)NCc2ccco2)c2c(C)c(C)sc2n1,-2,3,-1,-3,-1,·,·,·
